Data taken from ChEMBL document CHEMBL4257545, “Synthesis of novel perillyl-dihydropyrimidinone hybrids designed for antiproliferative activity” (Medchemcomm, 2018).
Calls of active or inactive are those of the source.

Assays:
Format in all cases: functional, cell-based
OVCAR-3 = assay: Antiproliferative activity against human OVCAR3 cells at 25 uM after 48 hrs by sulforhodamine B assay
Summary of the method: (§1)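 Growth-inhibition profile of each tumour line at a single compound concentration of 25 μM. Cells were treated in DMSO/RPMI (final DMSO 0.2%) for 48 h at 37 °C, 5% CO2. Cells were fixed with 50% TCA before and after exposure. Cellular protein was quantified by sulforhodamine B staining at 540 nm.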

HT-29 = assay: Antiproliferative activity against human HT-29 cells at 25 uM after 48 hrs by sulforhodamine B assay; summary of the method: as §1
PC-3 = assay: Antiproliferative activity against human PC3 cells at 25 uM after 48 hrs by sulforhodamine B assay; summary of the method: as §1
MCF7 = assay: Antiproliferative activity against human MCF7 cells at 25 uM after 48 hrs by sulforhodamine B assay; summary of the method: as §1
NCI/ADR-RES = assay: Antiproliferative activity against human NCI/ADR-RES cells at 25 uM after 48 hrs by sulforhodamine B assay; summary of the method: as §1
786-0 = assay: Antiproliferative activity against human 786-0 cells at 25 uM after 48 hrs by sulforhodamine B assay; summary of the method: as §1
UACC-62 = assay: Antiproliferative activity against human UACC62 cells at 25 uM after 48 hrs by sulforhodamine B assay; summary of the method: as §1

Measured: Activity

CCOC(=O)C1=C(C)NC(=S)NC1c1cccc(O)c1 (configuration not stated)
active: OVCAR-3 | HT-29 | PC-3 | MCF7 | NCI/ADR-RES | 786-0 | UACC-62
